# What was measured:
# [1] = Chemical stability of the compound; type: physicochemical
# [2] = biological target: GABA-A receptor; anion channel; experiment: Displacement of [3H]muscimol from orthosteric binding site of GABA(A) receptor in Sprague-Dawley rat cortical synaptic membranes by liquid scintillation counting
# [3] = biological target: GHB high-affinity binding site (rat)
# [4] = biological target: T1, GABA-A receptor; alpha-1/beta-2/gamma-2 (Homo sapiens, UniProt P14867+P18507+P47870); type: cell-based
# T1 sequence (P14867 whole entry): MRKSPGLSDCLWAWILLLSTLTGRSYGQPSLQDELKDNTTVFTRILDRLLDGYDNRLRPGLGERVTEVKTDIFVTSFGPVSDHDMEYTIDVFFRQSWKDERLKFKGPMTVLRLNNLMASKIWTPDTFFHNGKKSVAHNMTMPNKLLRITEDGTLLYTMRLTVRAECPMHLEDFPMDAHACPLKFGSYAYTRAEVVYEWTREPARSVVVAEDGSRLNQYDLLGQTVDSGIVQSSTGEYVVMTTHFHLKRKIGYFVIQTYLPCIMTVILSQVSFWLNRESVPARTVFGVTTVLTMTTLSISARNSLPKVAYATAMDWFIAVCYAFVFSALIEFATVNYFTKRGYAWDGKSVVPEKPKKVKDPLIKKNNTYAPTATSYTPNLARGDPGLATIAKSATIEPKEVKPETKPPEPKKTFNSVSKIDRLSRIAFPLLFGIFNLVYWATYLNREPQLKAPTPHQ
# T1 sequence (P47870 whole entry): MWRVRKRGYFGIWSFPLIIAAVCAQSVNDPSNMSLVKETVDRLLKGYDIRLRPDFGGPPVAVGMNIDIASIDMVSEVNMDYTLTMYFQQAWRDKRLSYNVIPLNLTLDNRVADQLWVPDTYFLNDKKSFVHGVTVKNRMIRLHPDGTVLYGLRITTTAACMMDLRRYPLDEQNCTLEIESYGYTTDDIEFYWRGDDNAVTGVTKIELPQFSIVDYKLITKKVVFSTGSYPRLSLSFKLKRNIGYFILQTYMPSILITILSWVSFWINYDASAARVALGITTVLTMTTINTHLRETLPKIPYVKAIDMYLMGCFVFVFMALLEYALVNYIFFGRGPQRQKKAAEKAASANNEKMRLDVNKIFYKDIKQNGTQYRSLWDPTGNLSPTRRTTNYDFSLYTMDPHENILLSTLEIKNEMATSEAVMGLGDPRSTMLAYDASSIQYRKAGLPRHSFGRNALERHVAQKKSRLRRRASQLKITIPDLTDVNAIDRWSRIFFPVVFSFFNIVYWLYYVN
# T1 sequence (P18507 whole entry): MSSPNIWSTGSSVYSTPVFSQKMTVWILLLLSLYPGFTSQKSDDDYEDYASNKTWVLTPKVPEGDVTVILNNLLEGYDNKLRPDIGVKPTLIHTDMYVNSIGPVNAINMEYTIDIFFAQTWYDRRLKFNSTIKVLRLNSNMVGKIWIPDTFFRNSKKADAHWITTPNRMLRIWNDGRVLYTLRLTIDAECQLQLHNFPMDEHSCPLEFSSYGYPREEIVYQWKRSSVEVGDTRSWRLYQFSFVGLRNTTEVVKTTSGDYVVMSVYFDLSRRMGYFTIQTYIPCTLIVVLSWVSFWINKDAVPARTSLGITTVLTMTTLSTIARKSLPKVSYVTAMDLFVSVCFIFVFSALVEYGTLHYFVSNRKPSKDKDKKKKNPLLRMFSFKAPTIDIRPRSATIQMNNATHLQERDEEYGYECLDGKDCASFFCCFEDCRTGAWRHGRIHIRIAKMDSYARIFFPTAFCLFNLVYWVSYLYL
# [5] = Agonist activity at GABA(B) receptor (unknown origin); set-up: species or system Homo sapiens
# [6] = Dissociation constant, pKa of the compound; type: physicochemical
# [7] = Drug uptake in C57BL/6JRj mouse brain at 10 mg/kg, ip after 30 mins by LC-MS analysis; type: ADME, organism-based; details: read-out: Drug uptake
# In short: (§1)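 Mice dosed i.p. at 10 mg/kg. Compound concentrations measured in brain (ng/g) and plasma (ng/mL). Brain-to-plasma distribution ratio taken from these two concentrations.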
# [8] = Plasma concentration in C57BL/6JRj mouse at 10 mg/kg, ip after 30 mins by LC-MS analysis; type: ADME, organism-based; in short: as §1
# [9] = Ratio of drug uptake in C57BL/6JRj mouse brain to plasma at 10 mg/kg, ip after 30 mins by LC-MS analysis; type: ADME, organism-based; details: read-out: BPR; in short: as §1
# [10] = Metabolic stability in mouse liver microsomes assessed as compound remaining at 20 uM preincubated for 5 mins followed by NADPH addition and measured at 0 min by UHPLC-MS/MS analysis; type: ADME, Microsome; details: read-out: Stability
# In short: (§2)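 Parent loss and parent-drug formation quantified by UHPLC-MS/MS. Percent remaining = internal-standard-corrected peak area at each time ÷ peak area at 0 min × 100. The 0-min peak area was compared with freshly prepared compound in neat buffer and MeCN. A dash at 0 min means the compound degraded during sample preparation and pre-incubation. Mean of three biological replicates.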
# [11] = Metabolic stability in mouse liver microsomes assessed as compound remaining at 20 uM preincubated for 5 mins followed by NADPH addition and measured at 30 mins by UHPLC-MS/MS analysis; type: ADME, Microsome; details: read-out: Stability; in short: as §2
# [12] = Metabolic stability in mouse liver microsomes assessed as compound remaining at 20 uM preincubated for 5 mins followed by NADPH addition and measured at 60 mins by UHPLC-MS/MS analysis; type: ADME, Microsome; details: read-out: Stability; in short: as §2
# [13] = Metabolic stability in mouse plasma assessed as compound remaining at 10 uM preincubated for 5 mins followed by NADPH addition and measured at 0 min by UHPLC-MS/MS analysis; type: ADME, cell-free; details: read-out: Stability; in short: as §2
# [14] = Metabolic stability in mouse plasma assessed as compound remaining at 10 uM preincubated for 5 mins followed by NADPH addition and measured at 60 mins by UHPLC-MS/MS analysis; type: ADME, cell-free; details: read-out: Stability; in short: as §2
# [15] = Metabolic stability in mouse plasma assessed as compound remaining at 10 uM preincubated for 5 mins followed by NADPH addition and measured at 120 mins by UHPLC-MS/MS analysis; type: ADME, cell-free; details: read-out: Stability; in short: as §2
SMILES,Ki [2],Ki [3],further results
CCOC(=O)Cc1cn2nc(-c3ccc(Cl)cc3)ccc2n1,–,–,Stability [1]: Unstable
COc1ccc(C2=NN3CC(CC(=O)O)N=C3C=C2)cc1 (stereo unspecified),> 100 µM,45 µM,–
O=C(O)Cc1cn2nc(-c3ccc(Cl)c(Cl)c3)ccc2n1,> 100 µM,0.19 µM,pKi [3]: 6.77
O=C(O)Cc1cn2nc(-c3cccc(Cl)c3)ccc2n1,> 100 µM,0.23 µM,–
COc1cccc(-c2ccc3nc(CC(=O)O)cn3n2)c1,> 100 µM,0.44 µM,–
N=c1ccc(-c2ccc(O)cc2)nn1CCCC(=O)O,0.22 µM,15 µM,IC50 [4]: 11 µM
O=C(O)CCCO [OXYBATE],–,–,EC50 [5]: 5000 µM
CC(=O)OCOC(=O)Cc1cn2nc(-c3ccc(Cl)cc3)ccc2n1,–,–,Stability [1]: Unstable
O=C(O)CC1CN2N=C(c3ccc(Cl)cc3)C=CC2=N1 (stereo unspecified),> 100 µM,146 µM,pKa [6]: 9.7
N=c1ccc(-c2ccc([N+](=O)[O-])cc2)nn1CCCC(=O)O,0.75 µM,14 µM,IC50 [4]: 30 µM
O=C(O)CCC(O)c1ccc(OCc2ccccc2)cc1 (stereo unspecified),> 100 µM,0.12 µM,–
CC(C)(C)C(=O)OCOC(=O)Cc1cn2nc(-c3ccc(Cl)cc3)ccc2n1,–,–,Stability [1]: Unstable
On1cc(C2CCNCC2)c(-c2cccc(-c3ccccc3)c2)n1,0.03 µM,> 100 µM,–
O=C(O)Cc1cn2ccccc2n1,> 100 µM,72 µM,–
N=c1ccc(-c2cccc(Cl)c2)nn1CCCC(=O)O,0.039 µM,21 µM,pKi [3]: 4.66
COc1ccc(-c2ccc3nc(CC(=O)O)cn3n2)cc1,> 100 µM,0.83 µM,pKi [3]: 6.09

SMILES,Ki [2],Ki [3],further results
CC(C)(C)OC(=O)Cc1cn2nc(-c3ccc(Cl)cc3)ccc2n1,–,–,"concentration at 0.5 h [7]: 798 ng/g; concentration at 0.5 h [8]: 212 ng/mL; Kp at 0.5 h [9]: 3.68; remaining at 0 h, 20 µM [10]: 100%; remaining at 0.5 h, 20 µM [11]: 90%; remaining at 1 h, 20 µM [12]: 98%; remaining at 0 h, 10 µM [13]: 100%; remaining at 1 h, 10 µM [14]: 51%; remaining at 2 h, 10 µM [15]: 36%"
O=C(O)CC1CN2N=C(c3cccc(Cl)c3)C=CC2=N1 (stereo unspecified),> 100 µM,> 100 µM,–
O=C(O)Cc1cn2nc(-c3ccc(Cl)cc3)ccc2n1,> 100 µM,0.22 µM,"concentration at 0.5 h [7]: 59 ng/g; concentration at 0.5 h [8]: 7600 ng/mL; Kp at 0.5 h [9]: 0.008; remaining at 0 h, 20 µM [10]: 100%; remaining at 0.5 h, 20 µM [11]: 105%; remaining at 1 h, 20 µM [12]: 100%; remaining at 0 h, 10 µM [13]: 100%; remaining at 1 h, 10 µM [14]: 97%; remaining at 2 h, 10 µM [15]: 99%; Stability [1]: Stable; pKa [6]: 4.5"
COc1cccc(C2=NN3CC(CC(=O)O)N=C3C=C2)c1 (stereo unspecified),> 100 µM,> 100 µM,–
O=C(O)Cc1cn2ncccc2n1,> 100 µM,9.9 µM,–
N=c1ccc(-c2ccc(Cl)cc2)nn1CCCC(=O)O,0.61 µM,11 µM,pKi [2]: 6.23; pKi [3]: 4.99
O=C(O)Cc1cn2nc(-c3cccc(OCc4ccccc4)c3)ccc2n1,> 100 µM,0.51 µM,pKi [3]: 6.33
N=c1ccc(-c2cccc([N+](=O)[O-])c2)nn1CCCC(=O)O,0.078 µM,13 µM,IC50 [4]: 4.4 µM
N=c1ccc(-c2ccccc2)nn1CCCC(=O)O,0.81 µM,100 µM,–
O=C(O)Cc1cn2nc(-c3ccc(OCc4ccccc4)cc3)ccc2n1,> 100 µM,2.2 µM,–
N=c1ccc(-c2cccc(O)c2)nn1CCCC(=O)O,0.13 µM,16 µM,IC50 [4]: 3.9 µM
O=C(O)CC1CN2N=C(c3ccccc3)C=CC2=N1 (stereo unspecified),> 100 µM,427 µM,pKi [3]: 3.41
N=c1ccc(-c2cccc(OCc3ccccc3)c2)nn1CCCC(=O)O,0.87 µM,4.2 µM,pKi [2]: 6.07; pKi [3]: 5.39
N=c1ccc(-c2ccc(OCc3ccccc3)cc2)nn1CCCC(=O)O,0.016 µM,3.1 µM,–
N=c1ccc(-c2cccc(N)c2)nn1CCCC(=O)O,1.1 µM,30 µM,IC50 [4]: 30 µM

# Reference: ChEMBL document CHEMBL4480408 (J Med Chem, 2019)
